Source: ChEMBL document CHEMBL1150393, “Evaluation of radiolabeled (hetero)aromatic analogues of N-(2-diethylaminoethyl)-4-iodobenzamide for imaging and targeted radionuclide therapy of melanoma” (J Med Chem, 2008)

Legend:
[1] = Partition coefficient, log P in phosphate buffer solution at pH 7.4; assay type: physicochemical
In short: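 Shake-flask partition: 50 µM [¹²⁵I]-labelled compound in phosphate buffer pH 7.4 was mixed with 2 mL n-octanol. Each phase was γ-counted, P was taken as the octanol/buffer activity ratio, and log P was reported.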

[2] = Biodistribution in tumor of C57BL/6 mouse bearing mouse B16-F0 cells at 0.74 to 0.92 MBq, iv after 1 hr; assay type: ADME, organism-based, Neoplasm; details: in vivo
In short: (§1)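 [¹²⁵I]-labelled compound given iv by tail vein (0.1 µmol per mouse) to male C57BL6 mice bearing s.c. B16-F0 flank tumours (5 × 10⁵ cells in PBS). Two mice per time point were killed by CO₂, frozen in liquid nitrogen and cut into 40 µm cryosections, eight slices per mouse. Slice radioactivity was read on a multiwire proportional counter, converted to kBq/g and reported as %ID/g.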

[3] = Biodistribution in tumor of C57BL/6 mouse bearing mouse B16-F0 cells at 0.74 to 0.92 MBq, iv after 3 hrs; assay type: ADME, organism-based, Neoplasm; details: in vivo; in short: as §1
[4] = Biodistribution in tumor of C57BL/6 mouse bearing mouse B16-F0 cells at 0.74 to 0.92 MBq, iv after 6 hrs; assay type: ADME, organism-based, Neoplasm; details: in vivo; in short: as §1
[5] = Biodistribution in tumor of C57BL/6 mouse bearing mouse B16-F0 cells at 0.74 to 0.92 MBq, iv after 24 hrs; assay type: ADME, organism-based, Neoplasm; details: in vivo; in short: as §1
[6] = Biodistribution in tumor of C57BL/6 mouse bearing mouse B16-F0 cells at 0.74 to 0.92 MBq, iv after 72 hrs; assay type: ADME, organism-based, Neoplasm; details: in vivo; in short: as §1
[7] = Ratio of drug level in tumor to liver of C57BL/6 mouse bearing mouse B16-F0 cells at 0.74 to 0.92 MBq, iv after 6 hrs; assay type: ADME, organism-based; details: in vivo
In short: (§2)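 Tumour and organ radioactive concentrations came from whole-body cryosection counting (40 µm slices, eight per mouse, two mice per time) after tail-vein injection of the [¹²⁵I]-labelled compound (0.1 µmol) into male C57BL6 mice bearing s.c. B16-F0 melanoma. Each value is the ratio of the tumour concentration to the organ concentration.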

[8] = Ratio of drug level in tumor to liver of C57BL/6 mouse bearing mouse B16-F0 cells at 0.74 to 0.92 MBq, iv after 24 hrs; assay type: ADME, organism-based; details: in vivo; in short: as §2
[9] = Ratio of drug level in tumor to lung of C57BL/6 mouse bearing mouse B16-F0 cells at 0.74 to 0.92 MBq, iv after 1 hr; assay type: ADME, organism-based; details: in vivo; in short: as §2
[10] = Ratio of drug level in tumor to lung of C57BL/6 mouse bearing mouse B16-F0 cells at 0.74 to 0.92 MBq, iv after 6 hrs; assay type: ADME, organism-based; details: in vivo; in short: as §2
[11] = Ratio of drug level in tumor to brain of C57BL/6 mouse bearing mouse B16-F0 cells at 0.74 to 0.92 MBq, iv after 1 hr; assay type: ADME, organism-based; details: in vivo; in short: as §2
[12] = Ratio of drug level in tumor to brain of C57BL/6 mouse bearing mouse B16-F0 cells at 0.74 to 0.92 MBq, iv after 3 hrs; assay type: ADME, organism-based; details: in vivo; in short: as §2
Brain = experiment: Biodistribution in brain of C57BL/6 mouse bearing mouse B16-F0 cells at 0.74 to 0.92 MBq, iv after 1 hr; assay type: ADME, organism-based; details: in vivo
In short: (§3)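 Male C57BL6 mice with s.c. left-flank B16-F0 melanoma (5 × 10⁵ cells in PBS). Two mice per time point frozen in liquid nitrogen after CO₂ sacrifice. Eight 40 µm whole-body cryosections per mouse read by multiwire proportional counter. cpm/mm² converted to kBq/g and expressed as %ID/g.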

[13] = Biodistribution in intestinal content of C57BL/6 mouse bearing mouse B16-F0 cells at 0.74 to 0.92 MBq, iv after 6 hrs; assay type: ADME, organism-based; details: in vivo; in short: as §3
[14] = Biodistribution in Stomach content of C57BL/6 mouse bearing mouse B16-F0 cells at 0.74 to 0.92 MBq, iv after 1 hr; assay type: ADME, organism-based; details: in vivo; in short: as §3
[15] = Biodistribution in Stomach content of C57BL/6 mouse bearing mouse B16-F0 cells at 0.74 to 0.92 MBq, iv after 3 hrs; assay type: ADME, organism-based; details: in vivo; in short: as §3
[16] = Biodistribution in Stomach content of C57BL/6 mouse bearing mouse B16-F0 cells at 0.74 to 0.92 MBq, iv after 6 hrs; assay type: ADME, organism-based; details: in vivo; in short: as §3
Liver [17] = experiment: Biodistribution in liver of C57BL/6 mouse bearing mouse B16-F0 cells at 0.74 to 0.92 MBq, iv after 1 hr; assay type: ADME, organism-based; details: in vivo; in short: as §3
Liver [18] = experiment: Biodistribution in liver of C57BL/6 mouse bearing mouse B16-F0 cells at 0.74 to 0.92 MBq, iv after 6 hrs; assay type: ADME, organism-based; details: in vivo; in short: as §3
Liver [19] = experiment: Biodistribution in liver of C57BL/6 mouse bearing mouse B16-F0 cells at 0.74 to 0.92 MBq, iv after 24 hrs; assay type: ADME, organism-based; details: in vivo; in short: as §3
Muscle tissue = experiment: Biodistribution in muscle of C57BL/6 mouse bearing mouse B16-F0 cells at 0.74 to 0.92 MBq, iv after 1 hr; assay type: ADME, organism-based; details: in vivo; in short: as §3
Pancreas = experiment: Biodistribution in pancreas of C57BL/6 mouse bearing mouse B16-F0 cells at 0.74 to 0.92 MBq, iv after 1 hr; assay type: ADME, organism-based; details: in vivo; in short: as §3
Lung [20] = experiment: Biodistribution in lung of C57BL/6 mouse bearing mouse B16-F0 cells at 0.74 to 0.92 MBq, iv after 1 hr; assay type: ADME, organism-based; details: in vivo; in short: as §3
Lung [21] = experiment: Biodistribution in lung of C57BL/6 mouse bearing mouse B16-F0 cells at 0.74 to 0.92 MBq, iv after 6 hrs; assay type: ADME, organism-based; details: in vivo; in short: as §3
Spleen [22] = experiment: Biodistribution in spleen of C57BL/6 mouse bearing mouse B16-F0 cells at 0.74 to 0.92 MBq, iv after 1 hr; assay type: ADME, organism-based; details: in vivo; in short: as §1
Kidney [23] = experiment: Biodistribution in kidney of C57BL/6 mouse bearing mouse B16-F0 cells at 0.74 to 0.92 MBq, iv after 1 hr; assay type: ADME, organism-based; details: in vivo; in short: as §3
Kidney [24] = experiment: Biodistribution in kidney of C57BL/6 mouse bearing mouse B16-F0 cells at 0.74 to 0.92 MBq, iv after 3 hrs; assay type: ADME, organism-based; details: in vivo; in short: as §3
Blood [25] = experiment: Biodistribution in blood of C57BL/6 mouse bearing mouse B16-F0 cells at 0.74 to 0.92 MBq, iv after 3 hrs; assay type: ADME, organism-based; details: in vivo; in short: as §3
Blood [26] = experiment: Biodistribution in blood of C57BL/6 mouse bearing mouse B16-F0 cells at 0.74 to 0.92 MBq, iv after 6 hrs; assay type: ADME, organism-based; details: in vivo; in short: as §3
Thyroid gland [27] = experiment: Biodistribution in thyroid of C57BL/6 mouse bearing mouse B16-F0 cells at 0.74 to 0.92 MBq, iv after 6 hrs; assay type: ADME, organism-based; details: in vivo; in short: as §1
Thyroid gland [28] = experiment: Biodistribution in thyroid of C57BL/6 mouse bearing mouse B16-F0 cells at 0.74 to 0.92 MBq, iv after 24 hrs; assay type: ADME, organism-based; details: in vivo; in short: as §1
[29] = Biodistribution in uvea of C57BL/6 mouse bearing mouse B16-F0 cells at 0.74 to 0.92 MBq, iv after 3 hrs; assay type: ADME, organism-based, Uveal tract; details: in vivo; in short: as §1
[30] = Biodistribution in uvea of C57BL/6 mouse bearing mouse B16-F0 cells at 0.74 to 0.92 MBq, iv after 6 hrs; assay type: ADME, organism-based, Uveal tract; details: in vivo; in short: as §1
[31] = Biodistribution in uvea of C57BL/6 mouse bearing mouse B16-F0 cells at 0.74 to 0.92 MBq, iv after 72 hrs; assay type: ADME, organism-based, Uveal tract; details: in vivo; in short: as §1
Spleen [32] = experiment: Biodistribution in spleen of C57BL/6 mouse bearing mouse B16-F0 cells at 0.74 to 0.92 MBq, iv after 3 hrs; assay type: ADME, organism-based; details: in vivo; in short: as §1

logD [1]	Drug uptake [2]	Drug uptake [3]	Drug uptake [4]	Drug uptake [5]	Drug uptake [6]	Ratio [7]	Ratio [9]	Ratio [10]	Ratio [11]	Ratio [12]	Drug uptake (Brain)	Drug uptake [13]	Drug uptake [14]	Drug uptake [15]	Drug uptake [16]	Drug uptake (Liver [17])	Drug uptake (Liver [18])	Drug uptake (Muscle tissue)	Drug uptake (Pancreas)	SMILES	other results
1.65	7.3 % ID/g	7.1 % ID/g	7.9 % ID/g	7.1 % ID/g	3.1 % ID/g	5.14	1.96	3.86	24.23	79.11	0.3 % ID/g	29.16 % ID/g	23.01 % ID/g	19.05 % ID/g	28.44 % ID/g	3.86 % ID/g	1.54 % ID/g	0.74 % ID/g	2.39 % ID/g	CCN(CC)CCNC(=O)c1cc2c([125I])cccc2cn1.Cl.Cl	Ratio [8]: 16.4; Drug uptake (Liver [19]): 0.43 % ID/g; Drug uptake (Lung [20]): 3.68 % ID/g; Drug uptake (Lung [21]): 2.05 % ID/g; Drug uptake (Spleen [22]): 2.83 % ID/g; Drug uptake (Kidney [23]): 4.62 % ID/g; Drug uptake (Kidney [24]): 2.66 % ID/g; Drug uptake (Blood [25]): 2.65 % ID/g; Drug uptake (Blood [26]): 2.17 % ID/g; Drug uptake (Thyroid gland [27]): 48.93 % ID/g; Drug uptake (Thyroid gland [28]): 88.65 % ID/g; Drug uptake [29]: 13.87 % ID/g; Drug uptake [30]: 18.02 % ID/g; Drug uptake [31]: 9.73 % ID/g
-0.29	15.5 % ID/g	9.3 % ID/g	7 % ID/g	2.7 % ID/g	0.9 % ID/g	3.33	2.04	2.17	24.2	42.14	0.64 % ID/g	2.98 % ID/g	34.8 % ID/g	42.71 % ID/g	50.21 % ID/g	5.14 % ID/g	2.09 % ID/g	1.48 % ID/g	3.94 % ID/g	CCN(CC)CCNC(=O)c1ccc([125I])nc1.Cl.Cl	Drug uptake (Lung [20]): 7.59 % ID/g; Drug uptake (Lung [21]): 3.21 % ID/g; Drug uptake (Spleen [22]): 5.44 % ID/g; Drug uptake (Spleen [32]): 2.68 % ID/g; Drug uptake (Kidney [23]): 6.08 % ID/g; Drug uptake (Kidney [24]): 3.26 % ID/g; Drug uptake (Blood [25]): 4.22 % ID/g; Drug uptake (Blood [26]): 3.71 % ID/g; Drug uptake (Thyroid gland [27]): 7.92 % ID/g; Drug uptake (Thyroid gland [28]): 111.3 % ID/g; Drug uptake [29]: 12.69 % ID/g; Drug uptake [30]: 11.5 % ID/g; Drug uptake [31]: 2.54 % ID/g
1.33	13 % ID/g	11.4 % ID/g	9 % ID/g	7 % ID/g	1.5 % ID/g	3.28	1.1	4.22	2.97	14.6	4.37 % ID/g	18.72 % ID/g	27.82 % ID/g	24.69 % ID/g	10.79 % ID/g	9.46 % ID/g	2.73 % ID/g	1.92 % ID/g	10.18 % ID/g	CCN(CC)CCNC(=O)c1ccc2cc([125I])ccc2c1.Cl	Drug uptake (Lung [20]): 11.82 % ID/g; Drug uptake (Lung [21]): 2.12 % ID/g; Drug uptake (Spleen [22]): 9.7 % ID/g; Drug uptake (Spleen [32]): 2.59 % ID/g; Drug uptake (Kidney [23]): 13.3 % ID/g; Drug uptake (Kidney [24]): 5.65 % ID/g; Drug uptake (Blood [25]): 1.77 % ID/g; Drug uptake (Blood [26]): 1.74 % ID/g; Drug uptake [29]: 13.9 % ID/g; Drug uptake [30]: 12.76 % ID/g; Drug uptake [31]: 7.84 % ID/g
